Consider nine compounds from ChEMBL document CHEMBL1759877, “Identification and evaluation of soft coral diterpenes as inhibitors of HIF-2α induced gene expression” (Bioorg Med Chem Lett, 2011).

A short description of assay [1]: Cytotoxicity against human 786-O cells by XTT assay. The conditions noted are these: 786-0. In kind it is functional, cell-based. A general note: Tetrazolium dyes change colour on reduction, which living cells bring about.
Assay [2] addresses Endothelial PAS domain-containing protein 1 (Homo sapiens, UniProt Q99814). The assay is described as follows: Inhibition of HIF-2alpha activity in human 786-O cells by luciferase assay. In kind it is cell-based. In a few lines:
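Cells seeded at 5000 per well and allowed to attach overnight, then exposed to test samples or controls the next day. Incubation lasted one day so the HIF-2 signal could drop. Luciferin was then added to the cells and the luciferase signal read.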

Chain of Endothelial PAS domain-containing protein 1 (Q99814 whole entry, the tested form may be a part): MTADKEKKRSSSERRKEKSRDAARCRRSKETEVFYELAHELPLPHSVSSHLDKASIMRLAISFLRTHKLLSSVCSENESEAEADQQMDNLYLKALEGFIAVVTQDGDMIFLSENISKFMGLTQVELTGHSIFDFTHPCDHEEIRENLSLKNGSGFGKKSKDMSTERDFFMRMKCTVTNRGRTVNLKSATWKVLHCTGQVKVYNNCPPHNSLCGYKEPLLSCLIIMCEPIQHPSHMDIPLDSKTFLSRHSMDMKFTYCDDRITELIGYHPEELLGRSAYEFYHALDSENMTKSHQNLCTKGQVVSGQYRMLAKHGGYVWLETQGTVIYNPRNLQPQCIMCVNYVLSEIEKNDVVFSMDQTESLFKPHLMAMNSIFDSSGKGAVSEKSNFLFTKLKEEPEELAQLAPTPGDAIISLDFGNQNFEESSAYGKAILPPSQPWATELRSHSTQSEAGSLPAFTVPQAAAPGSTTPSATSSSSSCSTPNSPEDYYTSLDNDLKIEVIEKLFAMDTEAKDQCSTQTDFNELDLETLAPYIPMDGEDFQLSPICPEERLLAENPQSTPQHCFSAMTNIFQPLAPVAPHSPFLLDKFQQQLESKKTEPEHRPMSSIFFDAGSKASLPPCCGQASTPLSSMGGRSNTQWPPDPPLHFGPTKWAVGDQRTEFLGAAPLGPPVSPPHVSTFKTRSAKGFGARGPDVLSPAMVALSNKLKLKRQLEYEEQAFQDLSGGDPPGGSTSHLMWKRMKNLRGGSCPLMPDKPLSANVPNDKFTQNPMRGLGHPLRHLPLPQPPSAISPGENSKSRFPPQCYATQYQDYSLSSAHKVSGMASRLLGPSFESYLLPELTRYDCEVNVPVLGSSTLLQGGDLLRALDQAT

For orientation: IC50 means the concentration at which inhibition is half-maximal. By EC50 is commonly meant the midpoint of the concentration-response curve. Regarding `C/C1=C\C=C(\C(C)C)CCC2=CCC[C@](C)(OC2=O)[C@H](O)CC1`, the IC50 result in assay [1] was “Not Active”. Also, in assay [2], the EC50 result is recorded as “Not Active”.
With `C=C(C)[C@@H]1CC(=O)/C(C)=C/CC/C(C)=C/CC[C@]2(C)O[C@@H]2C1`, the IC50 in assay [1] (Homo sapiens, read-out: IC50) was 147 µM. The EC50 in assay [2] (read-out: EC50) worked out at 108 µM.
As for `CC1=C2CC/C(C)=C/CC[C@]3(C)O[C@@H]3CC/C(C)=C/[C@H]2OC1`, the 50% inhibitory concentration (IC50) in assay [1] (Homo sapiens, read-out: IC50) came out at 291 µM. Moreover, in assay [2] (read-out: EC50), the EC50 was determined as 183 µM.
Take `C/C1=C\CC[C@]2(C)O[C@@H]2CC/C(C)=C/C=C(/C(C)(C)O)CC1`: the IC50 result in assay [1] is recorded as “Not Active”. The concentration for a half-maximal effect (EC50) result in assay [2] was “Not Active”.
Consider `C=C1CC/C=C(/C)CC[C@@H]2C([C@@H](OC(C)=O)[C@H](C=C(C)C)OC(C)=O)=CO[C@H](OC(C)=O)[C@@H]12`, for which, in assay [1] (Homo sapiens, read-out: IC50), the 50% inhibitory concentration (IC50) is 5.2 µM. Besides, the 50% effective concentration (EC50) in assay [2] (read-out: EC50) is 3.4 µM.
Turning to `C=C1C[C@@H](O)/C=C(/C)CC[C@@H]2C([C@@H](OC(C)=O)[C@H](C=C(C)C)OC(C)=O)=CO[C@H](OC(C)=O)[C@@H]12`, the IC50 in assay [1] (Homo sapiens, read-out: IC50) came out at 26.3 µM. Besides, in assay [2] (read-out: EC50), the EC50 came out at 6.2 µM.
On to `C=C1CC[C@H](OO)C(=C)CC[C@@H]2C([C@@H](OC(C)=O)[C@H](C=C(C)C)OC(C)=O)=CO[C@H](OC(C)=O)[C@@H]12`, for which the 50% inhibitory concentration (IC50) in assay [1] (Homo sapiens, read-out: IC50) was 14.2 µM. For the same compound, the concentration giving a half-maximal response (EC50) in assay [2] (read-out: EC50) is 11.8 µM.
On to `C=C(C)/C1=C/C=C(\C)CC[C@@H](O)[C@]2(C)CCC=C(CC1)C(=O)O2` (relative stereo), for which, in assay [1], the IC50 entry is “Not Active”. Moreover, the concentration giving a half-maximal response (EC50) entry in assay [2] was “Not Active”.
For `COC(C)(C)/C1=C/C=C(\C)CC[C@H]2O[C@@]2(C)CC/C=C(\C)CC1` (relative stereo), the 50% inhibitory concentration (IC50) in assay [1] (Homo sapiens, read-out: IC50) came to 134 µM. In addition, the concentration for a half-maximal effect (EC50) in assay [2] (read-out: EC50) amounted to 149 µM.
